From ChEMBL document CHEMBL5316304, “Collaborative Virtual Screening Identifies a 2-Aryl-4-aminoquinazoline Series with Efficacy in an In Vivo Model of Trypanosoma cruzi Infection” (J Med Chem, 2023)
Values after ≈ are worked out from the molar mass of the structure shown. Active and inactive are the calls of the source. The rule behind the calls is not given here.

How the values were obtained:
Trypanosoma cruzi [1] = experiment: Antitrypanosomal activity against intracellular Trypanosoma cruzi infected in human U2OS cells assessed as parasite growth inhibition incubated for 72 hrs by confocal microscopy; type: functional, organism-based
[2] = Selectivity index, ratio of IC50 for human U2OS cells to IC50 for intracellular Trypanosoma cruzi infected in human U2OS cells; type: toxicity, cell-based; details: for selectivity ratio: U2OS cells, read-out: Selectivity Index
Summary of the method: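 Host U2OS cell counts and intracellular parasite infection ratio were read from the same 72 h DRAQ5-stained confocal imaging assay. CC50 and EC50 came from 4-parameter logistic fits, and the selectivity index is their ratio.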

[3] = Intrinsic clearance in mouse liver microsomes at 1 uM incubated for 15 to 30 mins by LC/MS/MS analysis; type: ADME, Microsome; details: time 15-30 min
[4] = Intrinsic clearance in human liver microsomes at 1 uM incubated for 15 to 30 mins by LC/MS/MS analysis; type: ADME, Microsome; details: time 15-30 min
[5] = Kinetic solubility of compound in aqueous buffer at pH 6.8 incubated for 16 to 24 hrs by HPLC analysis; type: physicochemical; details: time 16-24 hrs, read-out: Kinetic_solubility
[6] = Permeability of compound incubated for 3 hrs by PAMPA assay; type: ADME; details: read-out: permeability
[7] = Selectivity index, ratio of IC50 for human THP-1 cells to IC50 for Leishmania donovani infected in human THP-1 cells; type: toxicity, cell-based; details: read-out: Selectivity Index
Trypanosoma cruzi [8] = experiment: Inhibition of Trypanosoma cruzi CYP51 upto 100 uM by fluorescence based assay
Trypanosoma cruzi [9] = experiment: Antitrypanosomal activity against acute-stage Trypanosoma cruzi CL Brener infected in BALB/c mouse assessed as reduction in parasite burden at 50 mg/kg, po bid administered for 5 days measured after 14 days by bioluminescence imaging based analysis; type: functional, organism-based; details: time 14.0 day

Structure (SMILES) | IC50 (Trypanosoma cruzi [1]; Trypanosoma cruzi, U2OS, 72 h) [nM] | selectivity ratio [2] | other results
c1ccc(CN2CCN(c3nc(-c4ccccn4)nc4ccccc34)CC2)cc1 | 450 | 27 | –
CCCN(CCC)c1nc(-c2ccccn2)nc2ccccc12 | 170 | – | –
c1ccc(CNc2nc(-c3ccccn3)nc3ccccc23)cc1 | 130 | 57 | –
Fc1cccc(Nc2nc(-c3ccccn3)nc3ccccc23)c1 | 510 | 20 | –
OC1(c2ccccc2)CCN(c2nc(-c3ccccn3)nc3ccccc23)C1 (configuration not stated) | 35000 | 2.8 | –
Cc1cccc(N2CCN(c3nc(-c4ccccn4)nc4ccccc34)CC2)n1 | 1900 | 7 | –
c1ccc(CCNc2nc(-c3ccccn3)nc3ccccc23)cc1 | 80 | – | –
Cc1cccnc1CNc1nc(-c2ccccn2)nc2ccccc12 | 1600 | 15 | –
c1ccc(-c2nc(N3CCC(c4ccccn4)C3)c3ccccc3n2)nc1 (stereo in doubt; 85-tR2) | – | – | IC50 (Trypanosoma cruzi [1]; u2os): 960 nM; Selectivity Index [2]: 6.4
Cn1ccnc1CNc1nc(-c2ccccn2)nc2ccccc12 | 3300 | 14 | –
c1ccc(-c2nc(NCc3nc4ccccc4o3)c3ccccc3n2)nc1 | 2500 | 16 | –
Fc1ccc(Nc2nc(-c3ccccn3)nc3ccccc23)cc1 | 1300 | – | –
Cc1ccc(Nc2nc(-c3ccccn3)nc3ccccc23)cc1 | 120 | – | –
c1ccc(-c2nc(NCc3cccnc3)c3ccccc3n2)nc1 | 6300 | 8 | –
OC1(c2ccccc2)CCN(c2nc(-c3ccccn3)nc3ccccc23)CC1 | 3300 | 15 | –
Cc1cccc(CNc2nc(-c3ccccn3)nc3ccccc23)n1 | 2400 | 21 | –
O=S(=O)(c1cccs1)N1CCc2nc(-c3ccccn3)nc(N3CCCCCC3)c2C1 | 860 | > 58 | –
Cc1cnc(C)c(Nc2nc(-c3ccccn3)nc3ccccc23)c1 | 14000 | 3.6 | intrinsic clearance (CLint) [3]: 154 µL/min/mg; CLint [4]: < 1 µL/min/mg; solubility kinetic [5]: 31 µg/mL (≈ 94.7 µM); Papp at 3 h [6]: 20.1 ×10⁻⁶ cm/s
c1ccc(-c2nc(Nc3ccc4[nH]ncc4c3)c3ccccc3n2)nc1 | 6200 | 3.5 | –

Structure (SMILES) | IC50 (Trypanosoma cruzi [1]; Trypanosoma cruzi, U2OS, 72 h) [nM] | selectivity ratio [2] | other results
Cn1cc(CNc2nc(-c3ccccn3)nc3ccccc23)cn1 | 9600 | 5.2 | –
c1ccc(-c2nc(NCCn3ccnc3)c3ccccc3n2)nc1 | 49000 | 1 | –
CCC(C)Nc1nc(-c2ccccn2)nc2ccccc12 (configuration not stated) | 2100 | – | –
Cc1nc(-c2ccccn2)nc(NCc2ccccc2)c1Cl | > 50000 | – | selectivity ratio [7]: > 2.5
c1ccc(N2CCN(c3nc(-c4ccccn4)nc4ccccc34)CC2)cc1 | 430 | – | intrinsic clearance (CLint) [3]: > 500 µL/min/mg; CLint [4]: 95 µL/min/mg; solubility kinetic [5]: 15 µg/mL (≈ 40.8 µM); Papp at 3 h [6]: 29.1 ×10⁻⁶ cm/s
COc1ccc(Nc2nc(-c3ccccn3)nc3ccccc23)cc1 | 1200 | – | –
c1ccc(CCNc2nc(-c3ccccn3)nc3ccccc23)nc1 | 3400 | 14 | –
Cc1ccc(Nc2nc(-c3ccccn3)nc3ccccc23)nc1 | 100 | < 1 | –
c1ccc(-c2nc(N3CCC(c4ccccn4)C3)c3ccccc3n2)nc1 (stereo in doubt; 85-tR1) | – | – | IC50 (Trypanosoma cruzi [1]; u2os): 1100 nM; Selectivity Index [2]: 4.2
c1ccc(CNc2nc(-c3ccccn3)nc3ccccc23)nc1 | 4400 | 11 | –
c1ccc(-c2nc(N3CCc4ccccc4C3)c3ccccc3n2)nc1 | 720 | 6.6 | intrinsic clearance (CLint) [3]: 464 µL/min/mg; CLint [4]: 150 µL/min/mg; solubility kinetic [5]: 10 µg/mL (≈ 29.5 µM); Papp at 3 h [6]: 40.8 ×10⁻⁶ cm/s
c1ccc(OC2CCN(c3nc(-c4ccccn4)nc4ccccc34)C2)cc1 (configuration not stated) | – | 6.5 | intrinsic clearance (CLint) [3]: > 500 µL/min/mg; CLint [4]: 361 µL/min/mg; solubility kinetic [5]: 7.7 µg/mL (≈ 20.9 µM); Papp at 3 h [6]: 43 ×10⁻⁶ cm/s
c1ccc(-c2nc(N3CCC(c4ccccn4)C3)c3ccccc3n2)nc1 (racemic) | – | – | Activity (Trypanosoma cruzi [9]): inactive
c1ccc(-c2nc(NC3(c4ccccn4)CC3)c3ccccc3n2)nc1 | 4200 | 12 | intrinsic clearance (CLint) [3]: 24 µL/min/mg; CLint [4]: 7 µL/min/mg; solubility kinetic [5]: 84 µg/mL (≈ 247 µM); Papp at 3 h [6]: 21.9 ×10⁻⁶ cm/s
CC(Nc1nc(-c2ccccn2)nc2ccccc12)c1ccccn1 (configuration not stated) | 2700 | 18 | –
Cc1ccc(Nc2nc(-c3ccccn3)nc3ccccc23)cn1 | 31000 | 1.6 | –
c1ccc(-c2nc(NCCn3cnc4ccccc43)c3ccccc3n2)nc1 | 8200 | 6.1 | –
c1ccc(-c2nc(NCc3nccs3)c3ccccc3n2)nc1 | 2700 | 19 | –
c1ccc(-c2nc(Nc3ccn4nccc4c3)c3ccccc3n2)nc1 | 11000 | 2.9 | –

More lines, main results first:

IC50 (Trypanosoma cruzi [1]; Trypanosoma cruzi, U2OS, 72 h) [nM] | Structure (SMILES) | selectivity ratio [2] | other results
18000 | N#CC1CCCN(c2nc(-c3ccccn3)nc3ccccc23)C1 (configuration not stated) | 2.7 | –
23000 | NC(=O)C1CCN(c2nc(-c3ccccn3)nc3ccccc23)C1 (configuration not stated) | 2.2 | –
360 | c1ccc(C2CCCN(c3nc(-c4ccccn4)nc4ccccc34)C2)cc1 (configuration not stated) | 6.4 | intrinsic clearance (CLint) [3]: 318 µL/min/mg; CLint [4]: 205 µL/min/mg; solubility kinetic [5]: 0.1 µg/mL (≈ 0.273 µM); Papp at 3 h [6]: 41.6 ×10⁻⁶ cm/s
100 | CCn1cc2nc(-c3ccccn3)nc(N3CCC(c4ccccn4)C3)c2n1 (configuration not stated) | 2.8 | intrinsic clearance (CLint) [3]: 70 µL/min/mg; CLint [4]: < 1 µL/min/mg; solubility kinetic [5]: 94 µg/mL (≈ 253 µM); Papp at 3 h [6]: 22 ×10⁻⁶ cm/s
1100 | c1ccc(-c2nc(N3CCCC3)c3ccccc3n2)nc1 | 8.6 | –
1800 | c1ccc(-c2nc(N3CCCC3c3ccccn3)c3ccccc3n2)nc1 (configuration not stated) | 25 | –
430 | CC1CCCN(c2nc(-c3ccccn3)nc3ccccc23)C1 (configuration not stated) | 19 | intrinsic clearance (CLint) [3]: 452 µL/min/mg; CLint [4]: 188 µL/min/mg; solubility kinetic [5]: 69 µg/mL (≈ 227 µM); Papp at 3 h [6]: 36.4 ×10⁻⁶ cm/s
1200 | CCn1ncc2nc(-c3ccccn3)nc(N3CCC(c4ccccn4)C3)c21 (configuration not stated) | 2.7 | –
2700 | CCn1cnc2c(N3CCC(c4ccccn4)C3)nc(-c3ccccn3)nc21 (configuration not stated) | 2.7 | –
1300 | c1ccc(-c2nc(N3CCCC(c4ccccn4)C3)c3ccccc3n2)nc1 (configuration not stated) | 7.3 | –
1800 | Cn1ncc2nc(-c3ccccn3)nc(N3CCC(c4ccccn4)C3)c21 (configuration not stated) | 2.9 | solubility kinetic [5]: 99 µg/mL (≈ 277 µM); Papp at 3 h [6]: 17.1 ×10⁻⁶ cm/s
410 | CC1CCN(c2nc(-c3ccccn3)nc3ccccc23)CC1 | – | intrinsic clearance (CLint) [3]: > 500 µL/min/mg; CLint [4]: 112 µL/min/mg; solubility kinetic [5]: 59 µg/mL (≈ 194 µM); Papp at 3 h [6]: 44.1 ×10⁻⁶ cm/s
7000 | N#CC1CCN(c2nc(-c3ccccn3)nc3ccccc23)C1 (configuration not stated) | 7.2 | –
24000 | N#CC1CCN(c2nc(-c3ccccn3)nc3ccccc23)CC1 | 2.1 | –
280 | c1ccc(C2CCN(c3nc(-c4ccccn4)nc4ccccc34)C2)cc1 (configuration not stated) | 9.7 | intrinsic clearance (CLint) [3]: > 500 µL/min/mg; solubility kinetic [5]: 0.7 µg/mL (≈ 1.99 µM)
27000 | c1ccc(-c2nc(N3CCn4ccnc4C3)c3ccccc3n2)nc1 | 1.9 | –
410 | Fc1ccc(C2CCN(c3nc(-c4ccccn4)nc4ccccc34)C2)cc1 (configuration not stated) | 9.2 | intrinsic clearance (CLint) [3]: > 500 µL/min/mg; inhibition (Trypanosoma cruzi [8]): inactive
560 | Cn1ccc2nc(-c3ccccn3)nc(N3CCC(c4ccccn4)C3)c21 (configuration not stated) | 16 | solubility kinetic [5]: 90 µg/mL (≈ 253 µM); Papp at 3 h [6]: 21.9 ×10⁻⁶ cm/s
21000 | c1ccc(-c2nc(N3CCc4nc[nH]c4C3)c3ccccc3n2)nc1 | 2.3 | –
18000 | CCn1ncc2c(N3CCC(c4ccccn4)C3)nc(-c3ccccn3)nc21 (configuration not stated) | 2.8 | –
1500 | CCn1cc2c(N3CCC(c4ccccn4)C3)nc(-c3ccccn3)nc2n1 (configuration not stated) | 2.3 | –
3300 | c1ccc(-c2nc(N3CCN(c4ccccn4)CC3)c3ccccc3n2)nc1 | 6.4 | –
7400 | c1ccc(-c2nc(N3CCc4cccnc4C3)c3ccccc3n2)nc1 | 4.9 | –
100 | c1ccc(-c2nc(N3CCCCCC3)c3ccccc3n2)nc1 | – | –
9200 | c1ccc(-c2nc(N3CCc4ncccc4C3)c3ccccc3n2)nc1 | 5.5 | –
180 | CCn1ccc2nc(-c3ccccn3)nc(N3CCC(c4ccccn4)C3)c21 (configuration not stated) | 28 | –
900 | c1ccc(-c2nc(N3CCCCC3)c3ccccc3n2)nc1 | – | –
